ChEMBL document CHEMBL1157882, “Novel 2-[(benzylamino)methyl]pyrrolidine-3,4-diol derivatives as alpha-mannosidase inhibitors and with antitumor activities against hematological and solid malignancies” (Bioorg Med Chem, 2010)
Activity calls are given as the source filed them. The rule behind the calls is not given here.

Assays:
MDA-MB-231 = test: Cytotoxicity against human MDA-MB-231 cells after 72 hrs by colorimetric assay; type: functional, cell-based
In short: (§1)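 Cells grown in McCoy's medium (adherent lines) or RPMI-1640 (U266), each with 10% FBS, L-glutamine and antibiotics, at 37 °C in 5% CO₂. Compound dissolved as a 100 mM DMSO stock, final DMSO ≤0.4%. Cells were exposed for 72 h across a 10^-2 to 400 µM range. Viability was read by CellTiter 96 Aqueous (2–4 h incubation, absorbance 490 nm). Triplicate wells; IC50 from curve fitting.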

[1] = target: Beta-galactosidase (Escherichia coli) (UniProt Q8VNN2); test: Inhibition of beta-galactosidase from Escherichia coli at 1 mM at pH 7
In short: (§2)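 Glycosidase panel of commercial enzymes assayed at each enzyme's optimal pH with compound at 1 mM; percentage inhibition of enzyme activity calculated.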

[2] = target: Alpha-galactosidase (Coffea arabica) (UniProt Q42656); test: Inhibition of alpha-galactosidase from coffee beans at 1 mM at pH 6; in short: as §2
MCF7 = test: Cytotoxicity against human MCF7 cells after 72 hrs by colorimetric assay; type: functional, cell-based; in short: as §1
[3] = target: T1, Beta-galactosidase (Aspergillus oryzae) (UniProt Q2U7N3); test: Inhibition of beta-galactosidase from Aspergillus oryzae at 1 mM at pH 4; in short: as §2
T1 sequence (whole entry): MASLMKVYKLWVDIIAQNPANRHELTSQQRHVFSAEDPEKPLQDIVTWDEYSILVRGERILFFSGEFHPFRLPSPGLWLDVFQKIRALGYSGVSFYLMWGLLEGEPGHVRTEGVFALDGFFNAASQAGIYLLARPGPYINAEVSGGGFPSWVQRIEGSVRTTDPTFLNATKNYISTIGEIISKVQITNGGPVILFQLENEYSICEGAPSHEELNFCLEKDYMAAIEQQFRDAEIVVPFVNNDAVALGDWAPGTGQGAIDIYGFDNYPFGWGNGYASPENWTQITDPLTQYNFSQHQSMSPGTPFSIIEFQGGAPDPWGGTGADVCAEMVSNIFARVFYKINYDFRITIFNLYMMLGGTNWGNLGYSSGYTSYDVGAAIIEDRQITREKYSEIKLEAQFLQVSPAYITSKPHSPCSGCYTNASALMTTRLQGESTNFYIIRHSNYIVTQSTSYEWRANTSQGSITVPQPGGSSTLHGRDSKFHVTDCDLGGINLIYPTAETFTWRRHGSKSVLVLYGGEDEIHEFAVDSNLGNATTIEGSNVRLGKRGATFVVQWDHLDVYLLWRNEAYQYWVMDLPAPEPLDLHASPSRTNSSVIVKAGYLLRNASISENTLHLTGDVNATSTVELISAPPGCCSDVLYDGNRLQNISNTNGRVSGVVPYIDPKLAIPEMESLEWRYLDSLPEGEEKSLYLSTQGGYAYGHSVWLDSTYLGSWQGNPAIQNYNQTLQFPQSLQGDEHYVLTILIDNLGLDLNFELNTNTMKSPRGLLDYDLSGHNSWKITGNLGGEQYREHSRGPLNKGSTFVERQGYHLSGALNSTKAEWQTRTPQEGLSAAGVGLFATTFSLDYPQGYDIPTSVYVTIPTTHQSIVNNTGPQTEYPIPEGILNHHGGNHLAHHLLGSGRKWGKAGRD

Canavalia ensiformis [4] = test: Inhibition of beta-N-acetylglucosaminidase from jack bean at pH 5; design: concentration or dose not given beside the values; details: concentration not given here
Canavalia ensiformis [5] = test: Inhibition of alpha-mannosidase from jack bean at 1 mM at pH 5; in short: as §2
[6] = Inhibition of alpha-mannosidase from jack bean at pH 5; design: species or system Canavalia ensiformis
PC-3 = test: Cytotoxicity against human PC3 cells after 72 hrs by colorimetric assay; type: functional, cell-based; in short: as §1
Oryza sativa = test: Inhibition of alpha-glucosidase from rice at 1 mM at pH 4; in short: as §2
SK-BR-3 = test: Cytotoxicity against human SKBR3 cells after 72 hrs by colorimetric assay; type: functional, cell-based; in short: as §1
A549 = test: Cytotoxicity against human A549 cells after 72 hrs by colorimetric assay; type: functional, cell-based; in short: as §1
[7] = Cytotoxicity against human U87 cells after 72 hrs by colorimetric assay; type: functional, cell-based, U-87MG ATCC; in short: as §1
Jurkat [8] = test: Cytotoxicity against human Jurkat cells after 72 hrs by colorimetric assay; type: functional, cell-based
Prunus dulcis = test: Inhibition of beta-glucosidase from almond at 1 mM at pH 5; in short: as §2
BT-474 = test: Cytotoxicity against human BT474 cells after 72 hrs by colorimetric assay; type: functional, cell-based; in short: as §1
Aspergillus niger = test: Inhibition of beta-xylosidase from Aspergillus niger at pH 5; design: concentration or dose not given beside the values; details: concentration not given here
Bos taurus = species: Bos taurus; test: Inhibition of beta-N-acetylglucosaminidase from bovine kidney at pH 4; design: concentration or dose not given beside the values; details: concentration not given here
[9] = target: Glucoamylase (Aspergillus niger) (UniProt P69328); test: Inhibition of amyloglucosidase from Aspergillus niger at 1 mM at pH 5; in short: as §2
Helix pomatia = test: Inhibition of beta-mannosidase from snail at pH 4; design: concentration or dose not given beside the values; details: concentration not given here
[10] = target: T2, Tissue alpha-L-fucosidase (Bos taurus) (UniProt Q2KIM0); test: Inhibition of alpha-L-fucosidase from bovine kidney at 1 mM at pH 6; in short: as §2
T2 sequence (whole entry): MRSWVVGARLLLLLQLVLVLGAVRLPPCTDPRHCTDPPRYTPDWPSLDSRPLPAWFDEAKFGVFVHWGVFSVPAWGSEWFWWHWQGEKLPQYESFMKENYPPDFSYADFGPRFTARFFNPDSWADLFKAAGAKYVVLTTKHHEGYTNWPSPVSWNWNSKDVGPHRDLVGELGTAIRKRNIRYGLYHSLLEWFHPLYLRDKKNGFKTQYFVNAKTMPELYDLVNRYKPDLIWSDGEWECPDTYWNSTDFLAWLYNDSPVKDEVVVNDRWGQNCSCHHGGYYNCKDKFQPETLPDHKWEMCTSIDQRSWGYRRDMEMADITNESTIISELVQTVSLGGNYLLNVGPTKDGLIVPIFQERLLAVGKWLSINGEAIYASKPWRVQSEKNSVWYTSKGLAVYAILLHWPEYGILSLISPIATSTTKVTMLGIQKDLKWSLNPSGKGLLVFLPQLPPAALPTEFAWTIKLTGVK

Saccharomyces cerevisiae = test: Inhibition of alpha-glucosidase from yeast at 1 mM at pH 7; in short: as §2
U-266 = test: Cytotoxicity against human U266 cells after 72 hrs by colorimetric assay; type: functional, cell-based; in short: as §1
Jurkat [11] = test: Cytotoxicity in human Jurkat cells overexpressing Bcl2 assessed as cell death at 2 uM after 72 hrs by propidium iodide-staining based flow cytometry; type: functional
In short: (§3)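 Jurkat T cells stably overexpressing Bcl-2, plus vector controls, in RPMI-1640 with 10% FBS. Seeded at 4×10⁴ per well and treated for 72 h with 40 µM etoposide, 2 µM doxorubicin or 50 µM compound. Dead cells counted by propidium iodide staining and flow cytometry; means of triplicates with SD.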

Jurkat [12] = test: Cytotoxicity in human Jurkat cells overexpressing Bcl2 assessed as cell death at 40 uM after 72 hrs by propidium iodide-staining based flow cytometry; type: functional; in short: as §3
[13] = Homo sapiens, MDA-MB-231, 72 h, read-out: IC50
[14] = Homo sapiens, MCF7, 72 h, read-out: IC50
[15] = Homo sapiens, PC-3, 72 h, read-out: IC50
[16] = Homo sapiens, SK-BR-3, 72 h, read-out: IC50
[17] = Homo sapiens, A549, 72 h, read-out: IC50
[18] = Homo sapiens, U-87 MG, 72 h, read-out: IC50
[19] = Homo sapiens, Jurkat, 72 h, read-out: IC50
[20] = Homo sapiens, BT-474, 72 h, read-out: IC50
[21] = Homo sapiens, U-266, 72 h, read-out: IC50

Alpha-galactosidase (Coffea arabica), sequence (Q42656 16-378 limits assumed): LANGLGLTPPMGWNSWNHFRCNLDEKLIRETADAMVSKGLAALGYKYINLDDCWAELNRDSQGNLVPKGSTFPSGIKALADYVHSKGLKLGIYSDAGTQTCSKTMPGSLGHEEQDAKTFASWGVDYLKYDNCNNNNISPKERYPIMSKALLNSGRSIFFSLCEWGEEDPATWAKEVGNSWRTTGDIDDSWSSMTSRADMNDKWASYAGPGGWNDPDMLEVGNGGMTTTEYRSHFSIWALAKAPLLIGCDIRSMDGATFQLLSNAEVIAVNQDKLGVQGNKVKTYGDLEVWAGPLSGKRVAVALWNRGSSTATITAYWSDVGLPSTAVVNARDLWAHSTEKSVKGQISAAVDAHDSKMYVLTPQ
Glucoamylase (Aspergillus niger), sequence (P69328 whole entry): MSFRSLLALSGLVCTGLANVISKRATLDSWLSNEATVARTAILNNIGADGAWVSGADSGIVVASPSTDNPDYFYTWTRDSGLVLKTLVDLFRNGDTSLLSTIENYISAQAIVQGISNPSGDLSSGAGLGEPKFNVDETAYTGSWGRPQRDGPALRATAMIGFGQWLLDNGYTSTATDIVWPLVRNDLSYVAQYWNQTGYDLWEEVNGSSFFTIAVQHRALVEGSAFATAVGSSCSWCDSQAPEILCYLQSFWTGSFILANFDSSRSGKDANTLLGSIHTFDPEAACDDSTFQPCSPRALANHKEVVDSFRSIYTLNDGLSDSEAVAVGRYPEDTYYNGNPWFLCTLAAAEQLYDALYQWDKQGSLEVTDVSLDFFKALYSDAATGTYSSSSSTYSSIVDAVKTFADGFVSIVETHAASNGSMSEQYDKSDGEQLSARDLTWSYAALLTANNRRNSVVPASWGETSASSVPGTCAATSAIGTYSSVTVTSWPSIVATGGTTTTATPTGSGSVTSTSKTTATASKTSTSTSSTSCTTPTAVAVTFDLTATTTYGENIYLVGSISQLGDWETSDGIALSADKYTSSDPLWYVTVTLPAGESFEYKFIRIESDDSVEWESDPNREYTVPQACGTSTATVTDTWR
Beta-galactosidase (Escherichia coli), sequence (Q8VNN2 whole entry, looked up): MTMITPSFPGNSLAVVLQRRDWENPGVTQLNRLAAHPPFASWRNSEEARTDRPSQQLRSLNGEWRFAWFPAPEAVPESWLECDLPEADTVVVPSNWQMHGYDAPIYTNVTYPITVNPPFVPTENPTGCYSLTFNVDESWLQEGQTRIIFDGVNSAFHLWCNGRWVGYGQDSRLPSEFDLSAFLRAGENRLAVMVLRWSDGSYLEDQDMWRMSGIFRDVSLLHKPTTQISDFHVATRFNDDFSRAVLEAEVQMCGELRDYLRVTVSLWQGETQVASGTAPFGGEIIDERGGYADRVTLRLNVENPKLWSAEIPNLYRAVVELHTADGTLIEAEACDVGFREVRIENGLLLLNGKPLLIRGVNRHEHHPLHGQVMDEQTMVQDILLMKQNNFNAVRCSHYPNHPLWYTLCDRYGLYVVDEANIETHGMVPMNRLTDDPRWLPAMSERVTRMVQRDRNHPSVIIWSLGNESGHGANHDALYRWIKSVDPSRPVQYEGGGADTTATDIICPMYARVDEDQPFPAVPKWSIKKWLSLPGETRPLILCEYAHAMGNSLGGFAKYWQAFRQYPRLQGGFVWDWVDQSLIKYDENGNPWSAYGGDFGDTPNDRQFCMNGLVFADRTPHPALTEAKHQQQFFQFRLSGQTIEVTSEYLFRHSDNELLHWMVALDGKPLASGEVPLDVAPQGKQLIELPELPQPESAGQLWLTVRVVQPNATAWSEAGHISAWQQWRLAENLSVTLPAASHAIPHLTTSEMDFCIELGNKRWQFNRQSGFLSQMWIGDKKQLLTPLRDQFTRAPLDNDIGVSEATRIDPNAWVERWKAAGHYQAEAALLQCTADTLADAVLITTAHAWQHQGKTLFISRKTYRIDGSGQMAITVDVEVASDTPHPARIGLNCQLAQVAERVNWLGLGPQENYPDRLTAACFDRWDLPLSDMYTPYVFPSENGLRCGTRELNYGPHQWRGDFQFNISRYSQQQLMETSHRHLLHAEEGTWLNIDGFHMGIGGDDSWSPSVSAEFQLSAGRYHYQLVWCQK

| SMILES | inhibition [1] | inhibition [2] | inhibition [3] | inhibition (Canavalia ensiformis [4]) | inhibition (Canavalia ensiformis [5]) | IC50 [6] | Ki [6] | inhibition (Oryza sativa) | inhibition (Prunus dulcis) | inhibition (Aspergillus niger) | inhibition (Bos taurus) | inhibition [9] | inhibition (Helix pomatia) | inhibition [10] | inhibition (Saccharomyces cerevisiae) | IC50 (MDA-MB-231; [13]) | IC50 (MCF7; [14]) | IC50 (PC-3; [15]) | IC50 (SK-BR-3; [16]) | IC50 (A549; [17]) | other results |
| --- | --- | --- | --- | --- | --- | --- | --- | --- | --- | --- | --- | --- | --- | --- | --- | --- | --- | --- | --- | --- | --- |
| OC[C@H](NC[C@H]1NC[C@H](O)[C@@H]1O)c1ccc(OCc2ccccc2)cc1 | < 10% | < 10% | < 10% | < 10% | 99% | 1.4 µM | 0.6 µM | < 10% | 40% | 45% | < 10% | < 10% | < 10% | < 10% | 45% |  |  |  |  |  | IC50 (MDA-MB-231; mda-mb-231): Not Active; IC50 (MCF7; mcf7): Not Active; IC50 (PC-3; pc-3): Not Active; IC50 (SK-BR-3; sk-br-3): Not Active; IC50 (A549; a549): Not Active; IC50 ([7]; u-87mg atcc): Not Active; IC50 (Jurkat [8]; jurkat): Not Active; IC50 (BT-474; bt-474): Not Active; IC50 (U-266; u-266): Not Active |
| OC[C@H](NC[C@H]1NC[C@H](O)[C@@H]1O)c1ccc(-c2ccsc2)cc1 | < 10% | < 10% | < 10% | < 10% | 97% | 1.1 µM | 0.8 µM | < 10% | 36% | 50% | < 10% | < 10% | < 10% | < 10% | < 10% |  |  |  |  |  | IC50 (MDA-MB-231; mda-mb-231): Not Active; IC50 (MCF7; mcf7): Not Active; IC50 (PC-3; pc-3): Not Active; IC50 (SK-BR-3; sk-br-3): Not Active; IC50 (A549; a549): Not Active; IC50 ([7]; u-87mg atcc): Not Active; IC50 (Jurkat [8]; jurkat): Not Active; IC50 (BT-474; bt-474): Not Active; IC50 (U-266; u-266): Not Active |
| COc1cccc2c1C(=O)c1c(O)c3c(c(O)c1C2=O)C[C@@](O)(C(=O)CO)C[C@@H]3O[C@H]1C[C@H](N)[C@H](O)[C@H](C)O1 |  |  |  |  |  |  |  |  |  |  |  |  |  |  |  |  |  |  |  |  | Activity (Jurkat [11]): inactive |
| C=CCOc1ccc([C@H](CO)NC[C@H]2NC[C@H](O)[C@@H]2O)cc1 | < 10% | < 10% | < 10% | < 10% | 99% | 0.9 µM | 0.5 µM | < 10% | 72% | 28% | < 10% | < 10% | < 10% | < 10% | 41% | > 200 µM | > 200 µM | > 200 µM | > 200 µM | > 200 µM | IC50 [7, 18]: > 200 µM; IC50 (Jurkat [8]; [19]): > 200 µM; IC50 (BT-474; [20]): > 200 µM; IC50 (U-266; [21]): > 200 µM |
| COc1ccc([C@H](CO)NC[C@H]2NC[C@H](O)[C@@H]2O)cc1 | < 10% | < 10% | < 10% | < 10% | 98% | 0.8 µM | 0.5 µM | < 10% | 62% | 28% | < 10% | < 10% | < 10% | < 10% | 41% | > 200 µM | > 200 µM | > 200 µM | > 200 µM | > 200 µM | IC50 [7, 18]: > 200 µM; IC50 (Jurkat [8]; [19]): > 200 µM; IC50 (BT-474; [20]): > 200 µM; IC50 (U-266; [21]): > 200 µM |
| OC[C@H](NC[C@H]1NC[C@H](O)[C@@H]1O)c1ccc(-c2ccccc2)cc1 | < 10% | < 10% | < 10% | < 10% | 99% | 1.4 µM | 0.9 µM | < 10% | 20% | 50% | < 10% | < 10% | < 10% | < 10% | 24% | > 200 µM | > 200 µM | > 200 µM | > 200 µM | > 200 µM | IC50 [7, 18]: > 200 µM; IC50 (Jurkat [8]; [19]): > 200 µM; IC50 (BT-474; [20]): > 200 µM; IC50 (U-266; [21]): > 200 µM |
| COc1cc([C@@H]2c3cc4c(cc3[C@@H](O[C@@H]3O[C@@H]5CO[C@@H](C)O[C@H]5[C@H](O)[C@H]3O)[C@H]3COC(=O)[C@H]23)OCO4)cc(OC)c1O |  |  |  |  |  |  |  |  |  |  |  |  |  |  |  |  |  |  |  |  | Activity (Jurkat [12]): inactive |
